pIC50: −log10 of the molar value. The source made the active and inactive calls. The calls are words filed in the database; no cut-off is given here.
What was measured:
HT-29 = assay: Cytotoxicity against human HT-29 cells assessed as growth inhibition after 72 hrs by XTT assay; format: functional, cell-based; details: HT-29, 72 h
In short: (§1)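 Cells seeded at 1.5 x 10^3 per well (A549, HeLa, HT-29) or 3 x 10^3 (HL-60) in medium with 10% heat-inactivated FBS. Compound tested from 10-5 to 10-13 M for 72 h at 37 °C, then XTT readout. […] Triplicate wells, three experiments; mean ± S.D.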

HeLa [1] = assay: Inhibition of microtubule system in human HeLa cells at 10 nM after 18 hrs by confocal microscopic analysis; format: cell-based
In short: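 HeLa cells grown on poly-L-lysine coverslips and treated 18 h at 10^-8 M. Washed in HPEM (pH 6.6), fixed 15 min in 4% paraformaldehyde, permeabilized with 0.5% Triton X-100. Stained with anti-α-tubulin (1:150, 1 h), then CY3 anti-mouse IgG (1:100, 1 h, 4 °C). Imaged by confocal microscopy; representative of at least three experiments.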

A549 = assay: Cytotoxicity against human A549 cells assessed as growth inhibition after 72 hrs by XTT assay; format: functional, cell-based; details: A549, 72 h; in short: as §1
HeLa [2] = assay: Cytotoxicity against human HeLa cells assessed as growth inhibition after 72 hrs by XTT assay
HL-60 = assay: Cytotoxicity against human HL60 cells assessed as growth inhibition after 72 hrs by XTT assay; format: functional, cell-based; details: HL-60, 72 h; in short: as §1
Bos taurus = organism: Bos taurus; assay: Inhibition of bovine brain tubulin polymerization at 20 uM after 30 mins by spectrophotometry
In short: (§2)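 Bovine brain tubulin at 1.5 mg/mL, pH 6.7, in 0.1 M MES, 1 mM EGTA, 1 mM MgCl2, 1 mM β-ME, 1.5 mM GTP with ligand. Incubated 20 °C for 30 min, then on ice 10 min. Assembly read as the A450 rise on a shift from 4 to 38 °C; inhibition is plateau minus baseline against ligand-free control. IC50 from monoexponential fits.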

[3] = Inhibition of bovine brain tubulin polymerization after 30 mins by spectrophotometry; parameters: species or system Bos taurus; in short: as §2
HeLa [4] = assay: Induction of apoptosis in human HeLa cells assessed as PARP cleavage at 50 nM by Western blotting analysis; format: functional, cell-based
In short: (§3)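 HeLa cells given 50 nM compound for several times; untreated controls run in parallel. About 5 x 10^6 cells lysed and run on reducing SDS gels (12% for caspase-3, 8% for PARP), then blotted to nitrocellulose. Probed overnight with anti-active caspase-3 (p19/p17) or C2.10 anti-PARP (116 kDa and p85), each 1:1000. β-actin loading control; ECL detection. Three experiments.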

HeLa [5] = assay: Induction of apoptosis in human HeLa cells assessed as accumulation at sub-G0/G1 phase at 50 nM after 72 hrs by […] analysis; format: functional, cell-based
HeLa [6] = assay: Induction of apoptosis in human HeLa cells assessed as processing of procaspase-3 into the p19/p17 active form at 50 nM by Western blotting analysis; format: functional, cell-based; in short: as §3
HeLa [7] = assay: Cell cycle arrest in human HeLa cells assessed as accumulation at G2/M phase at 10^-8 M incubated for 18 hrs by propidium iodide staining-based FACS flow cytometric analysis relative to control; format: functional
In short: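 HeLa cells treated 18 h at 10^-8 M, with untreated controls run in parallel. 2-4 x 10^5 cells fixed overnight in 70% ethanol at 4 °C, washed in PBS, then incubated 1 h at room temperature with 1 mg/mL RNAse A and 20 µg/mL propidium iodide. DNA content read by FACSCalibur flow cytometry; percentage of cells in G2/M. Representative of three experiments.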

SMILES	pIC50 (HT-29)	inhibition (HeLa [1])	pIC50 (A549)	pIC50 (HeLa [2])	pIC50 (HL-60)	inhibition (Bos taurus)	pIC50 [3]	Activity (HeLa [4])	Activity (HeLa [5])	Activity (HeLa [6])	Activity (HeLa [7])
C=C(c1cc(OC)c(OC)c(OC)c1)c1ccc2c(c1)c(C=O)cn2C	7.21	Active	5.52	7.70	7.55	100%	6.05				
COc1cc(C(C)c2ccc3c(ccn3C)c2)cc(OC)c1OC (stereo not drawn)	8.42	Active	8.17	9.19	9.48	100%	6.00	Active	Active	Active	>85%
COc1cc(C(C)c2ccc3[nH]cc(C=O)c3c2)cc(OC)c1OC (stereo not drawn)	5.24		5.04	5.24	5.27	0%					
C=C(c1cc(OC)c(OC)c(OC)c1)c1ccc2[nH]ccc2c1	5.29		5.05	5.68	5.44	36%					
COc1cc(C(O)c2nc3cc(Br)ccc3n2C)cc(OC)c1OC (stereo not drawn)	< 5.00		< 5.00	< 5.00	< 5.00	2%					
COc1cc(C(=CC#N)c2ccc3c(c2)c(C#N)cn3C)cc(OC)c1OC	8.68	Active	8.31	8.46	8.32	90%	5.33	Active	Active	Active	>85%
C=C(c1cc(OC)c(OC)c(OC)c1)c1ccc2c(c1)c(CO)cn2C	5.70		5.49	6.51	6.60	32%					
COc1ccc(C(=O)c2ccc3c(ccn3C)c2)c(OC)c1OC	6.62		6.42		6.62	100%	6.40				
C=C(c1cc(OC)c(OC)c(OC)c1)c1ccc2c(c1)c(C=NN)cn2C	6.52		5.49	7.42	6.74	12%					
C=C(c1ccc2c(c1)c(CO)cn2C)c1ccc(OC)c(OC)c1OC	6.34		6.36	6.52	6.66	32%					
C=C(c1ccc2c(c1)c(C#N)cn2C)c1ccc(OC)c(OC)c1OC	7.49		6.44	7.49	7.57	89%	5.66				
COc1cc(C(=O)c2nc3ccc(Br)cc3n2C)cc(OC)c1OC	5.57		5.00	5.64	5.62	37%					
COc1cc(C(O)c2nc3ccc(Br)cc3n2C)cc(OC)c1OC (stereo not drawn)	< 5.00		< 5.00	< 5.00	< 5.00	22%					
COc1ccc(C(=CC=O)c2ccc3c(c2)c(C=O)cn3C)c(OC)c1OC	6.52		6.46	6.52	6.52	98%	5.23				
COc1cc(C(=O)c2nc3cc(Br)ccc3n2C)cc(OC)c1OC	6.47		6.40	6.72	7.54	37%					
COc1cc(C(=O)c2ccc3c(c2)c(C(=O)O)cn3C)cc(OC)c1OC	< 5.00		< 5.00	5.15	< 5.00	2%					
COc1cc(C(=O)c2ccc3ocnc3c2)cc(OC)c1OC	5.55		5.00	6.47	6.33	0%					

SMILES	pIC50 (HT-29)	inhibition (HeLa [1])	pIC50 (A549)	pIC50 (HeLa [2])	pIC50 (HL-60)	inhibition (Bos taurus)	pIC50 [3]	Activity (HeLa [4])	Activity (HeLa [5])	Activity (HeLa [6])	Activity (HeLa [7])
COc1cc(C(=CC=O)c2ccc3c(c2)c(C=O)cn3C)cc(OC)c1OC	6.66		6.47	7.51	7.48	88%	5.15				
C=C(c1ccc2c(ccn2C)c1)c1ccc(OC)c(OC)c1OC	6.51		6.14	7.49	6.55	97%	5.33				
C=C(c1cc(OC)c(OC)c(OC)c1)c1ccc2c(ccn2C)c1	8.51		7.55	8.57	8.55	96%	6.15				
C=C(c1cc(OC)c(OC)c(OC)c1)c1ccc2c(c1)c(C(N)=O)cn2C	9.29	Active	8.74	9.60	9.96	93%	6.05	Active	Active	Active	>85%
COc1cc(C(=O)c2ccc3c(ccn3C)c2)cc(OC)c1OC	7.57		6.72	7.60	7.57	98%	5.10				
C=C(c1ccc2c(c1)c(C=NO)cn2C)c1ccc(OC)c(OC)c1OC	6.49		6.54	7.47	6.57	95%	5.40				
COc1ccc(C(=O)c2ccc3c(c2)c(C=O)cn3C)c(OC)c1OC	5.28		< 5.00	6.11	6.11	73%					
COc1ccc(C(C)c2ccc3c(c2)c(C=NN)cn3C)c(OC)c1OC (stereo not drawn)	5.49		< 5.00	6.37	5.74	0%					
COc1ccc(C(=O)c2ccc3c(c2)c(C#N)cn3C)c(OC)c1OC	6.51		5.70	6.57	6.54	40%					
C=C(c1cc(OC)c(OC)c(OC)c1)c1ccc2c(c1)c(C=NO)cn2C	7.48	Active	7.52	8.21	7.68	93%	5.59				
COc1cc(C(C)c2ccc3[nH]ccc3c2)cc(OC)c1OC (stereo not drawn)	5.48		5.31	5.64	5.47	5%					
COc1ccc(C(C)c2ccc3c(ccn3C)c2)c(OC)c1OC (stereo not drawn)	6.48		6.33	6.51	6.43	87%					
COc1cc(C(=O)c2ccc3c(c2)c(C=O)cn3C)cc(OC)c1OC	5.52		< 5.00	6.49	6.51	61%	4.77				
C=C(c1cc(OC)c(OC)c(OC)c1)c1ccc2c(c1)c(C(=O)O)cn2C	6.26		5.96	6.06	5.96	91%	5.30				
COc1cc(/C(=C\C=O)c2ccc3c(c2)c(C=O)cn3C)cc(OC)c1OC	6.77		6.49	7.52	7.54	96%					
COc1cc(C(C)c2ccc3c(c2)c(C)cn3C)cc(OC)c1OC (stereo not drawn)	6.51		6.49	6.51	6.55	90%					
C=C(c1ccc2c(c1)c(C=O)cn2C)c1ccc(OC)c(OC)c1OC	6.64	Active	5.74	7.49	7.49	98%	5.40				

From ChEMBL document CHEMBL2321691 (J Med Chem, 2013)
